The text below walks through data of PMC5955769 (ACS chemical neuroscience, 2018).

One assay deals with Nrf2. In words: Neh2-luc SH-SY5Y cell-based reporter. The note with it: for Nrf2 activity in Neh2-luciferase reporter assay (library screen): IRSF SMART library screen. A digest of the protocol: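 Luciferase reporter in SH-SY5Y cells carrying the Nrf2 Neh2 fusion (Neh2-luc). It is used to find agents that directly stabilize the Nrf2 transcription factor. Run as a screen of an approved and preclinical drug library, and as concentration-response testing of selected compounds. TBHQ was the reference Nrf2 activator.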
For orientation: In a reporter assay the amount or activity of a reporter protein is the signal.

Another assay concerns HIF-1α. In words: ODD-luc SH-SY5Y cell reporter. In kind it is cell-based. The note with it: SH-SY5Y cells. The essentials: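 HIF-1α ODD-luciferase reporter in SH-SY5Y cells, run as concentration-response testing. The PHD inhibitor FG-4592 served as the HIF-activating control.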

For the compound `CC1(C)CNc2ccccc21` [3,3-dimethylindoline (III)], the “Nrf2 (Neh2-luc) fold activation” value with Nrf2 (SH-SY5Y cells, fold increase in luminescence relative to vehicle control) came out at 1.8 fold.

As for `O=C(CCCCCCC(=O)Nc1ccccc1)NO` [SAHA], the “Nrf2 activity in Neh2-luciferase reporter assay (library screen)” value (“Nrf2 activity” for short) with Nrf2 is recorded as “Nrf2 hits”.

With `CC(/C=C/C(=O)NO)=C\[C@@H](C)C(=O)c1ccc(N(C)C)cc1` [TSA], the “Nrf2 activity” value with Nrf2 is “Nrf2 hits”.

With `Nc1ccccc1NC(=O)c1ccc(CNC(=O)OCc2cccnc2)cc1` [entinostat], in the assay with Nrf2, the “Nrf2 activity” value is “completely inactive”.

With `O=C(/C=C/C#Cc1cccc(NS(=O)(=O)c2ccccc2)c1)NO` [oxamflatin], the “Nrf2 activity” value with Nrf2 is given as “Nrf2 hits”.

Take `CC(=O)Nc1ccc(C(=O)Nc2ccccc2N)cc1` [tacedinaline]: the “Nrf2 activity” value in the assay on Nrf2 was “inactive”.

As for `CN1CCc2c(c3ccccc3n2Cc2ccc(C(=O)NO)cc2)C1` [tubastatin], in the assay with Nrf2, the “Nrf2 activity” value is recorded as “Nrf2 hits”. For the same compound, the “HIF-1α (ODD-luc) fold activation” value with HIF-1α is 2.4 fold.
